One may read the IC50 as the point on the concentration scale where inhibition reaches its midpoint.

Data set [1] can be described thus: Inhibition of HDAC activity in human HeLa cell nuclear extract using fluorometric substrate measured after 30 mins by fluorescence assay. In kind it is cell-based.
For data set [2], the species on record is Sus scrofa. In words: Inhibition of purified porcine tubulin polymerization at 1 to 10 uM measured every 1 min for 30 mins.
The target of data set [3] is T1, Protein deacetylase HDAC6 (Homo sapiens, UniProt Q9UBN7).
T1 sequence (Q9UBN7 whole entry): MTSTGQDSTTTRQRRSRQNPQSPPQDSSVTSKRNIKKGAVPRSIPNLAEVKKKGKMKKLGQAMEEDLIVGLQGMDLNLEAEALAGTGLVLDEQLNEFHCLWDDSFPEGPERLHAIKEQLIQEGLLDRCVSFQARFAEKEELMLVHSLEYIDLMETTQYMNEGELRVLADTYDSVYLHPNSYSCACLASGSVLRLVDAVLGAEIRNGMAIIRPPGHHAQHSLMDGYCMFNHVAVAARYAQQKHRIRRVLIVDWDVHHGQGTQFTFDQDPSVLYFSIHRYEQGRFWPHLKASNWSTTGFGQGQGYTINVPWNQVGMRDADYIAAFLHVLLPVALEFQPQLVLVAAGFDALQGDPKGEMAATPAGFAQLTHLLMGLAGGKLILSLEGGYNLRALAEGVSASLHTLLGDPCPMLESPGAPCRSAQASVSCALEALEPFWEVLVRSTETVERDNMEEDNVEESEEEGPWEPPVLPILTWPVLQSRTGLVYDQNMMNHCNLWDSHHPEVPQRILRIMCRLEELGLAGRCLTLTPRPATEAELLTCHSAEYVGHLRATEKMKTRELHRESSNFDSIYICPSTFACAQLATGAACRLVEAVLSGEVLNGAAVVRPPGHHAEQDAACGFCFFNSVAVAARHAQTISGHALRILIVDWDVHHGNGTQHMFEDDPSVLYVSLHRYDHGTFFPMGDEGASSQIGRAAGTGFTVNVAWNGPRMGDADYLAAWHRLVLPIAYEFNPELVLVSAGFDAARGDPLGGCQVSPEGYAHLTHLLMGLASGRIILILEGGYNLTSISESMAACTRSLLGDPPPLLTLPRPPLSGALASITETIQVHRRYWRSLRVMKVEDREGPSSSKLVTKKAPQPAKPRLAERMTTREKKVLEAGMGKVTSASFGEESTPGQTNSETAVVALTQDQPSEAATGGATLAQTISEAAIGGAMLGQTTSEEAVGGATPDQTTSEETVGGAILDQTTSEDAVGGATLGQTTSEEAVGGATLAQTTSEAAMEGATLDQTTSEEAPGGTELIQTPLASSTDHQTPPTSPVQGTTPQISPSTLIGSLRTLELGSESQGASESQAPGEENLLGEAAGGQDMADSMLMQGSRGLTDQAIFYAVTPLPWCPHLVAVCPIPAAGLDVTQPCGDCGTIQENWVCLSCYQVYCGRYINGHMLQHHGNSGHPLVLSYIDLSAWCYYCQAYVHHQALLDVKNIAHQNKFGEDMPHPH
Put plainly: Inhibition of recombinant human HDAC6 using fluorogenic substrate by fluorescence assay.

Another data set relates to HCT-116. In words: Antiproliferative activity against human HCT116 cells measured after 48 hrs by sulforhodamine-B assay. It counts as functional, cell-based. Conditions: HCT-116, 48 h. In general terms: The SRB assay estimates cell density from bound dye.
In another data set the test system is A549. In words: Antiproliferative activity against human A549 cells measured after 48 hrs by sulforhodamine-B assay. It counts as functional, cell-based. Conditions: A549, 48 h.
The next data set relates to PC-3. Put plainly: Antiproliferative activity against human PC3 cells measured after 48 hrs by sulforhodamine-B assay. The settings on record: PC-3, 48 h. It counts as functional, cell-based.
The next data set addresses Histone deacetylase 1 (Homo sapiens, UniProt Q13547). In words: Inhibition of recombinant human HDAC1 using fluorogenic substrate by fluorescence assay.
For the next data set, the target named is Histone deacetylase 2 (Homo sapiens, UniProt Q92769). In words: Inhibition of recombinant human HDAC2 using fluorogenic substrate by fluorescence assay.
For data set [4], the species on record is Homo sapiens. Put plainly: Selectivity ratio of IC50 for recombinant human HDAC8 to IC50 for recombinant human HDAC6.
For another data set, the system named is Mus musculus. Put plainly: Toxicity in human RPMI8226 cells xenografted in athymic mouse assessed as mortality at 1 mg/kg, ip administered once in a week. It counts as organism-based. Conditions: in vivo. Summed up: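 RPMI-8226 xenograft nude mice given bortezomib 1 mg/kg i.p. once a week as reference treatment; animal deaths recorded.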
(A xenograft is tissue or cells of one species grown in another, often human tumour cells in immunodeficient mice.)

The species named for data set [5] is Homo sapiens. In words: Inhibition of tubulin polymerization in human PC3 cells assessed as […] in MPM2 expression at 0.01 to 10 uM by Western blot analysis. In kind it is cell-based. Background: Immunoblotting shows a protein as a band on a membrane.
For data set [6], the species on record is Homo sapiens. Put plainly: Inhibition of HDAC in human PC3 cells assessed as increase in alpha-tubulin acetylation by Western blot analysis. In kind it is cell-based. A digest of the protocol: (§1)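 PC3 prostate cancer cells treated, then lysed in 20 mM Tris-HCl pH 7.5 with 150 mM NaCl, EDTA/EGTA, phosphatase and protease inhibitors, 0.1% Triton X-100. Lysates spun 13,000 rpm for 30 min, then immunoblotted for acetylated α-tubulin and acetylated histone H3.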

For data set [7], the species on record is Sus scrofa. In words: Inhibition of purified porcine tubulin polymerization at 10 uM measured every 1 min for 30 mins.
The species named for data set [8] is Homo sapiens. Put plainly: Inhibition of HDAC in human PC3 cells assessed as increase in histone-H3 acetylation by Western blot analysis. It counts as cell-based. A digest of the protocol:
as §1

The species entered for data set [9] is Homo sapiens. Put plainly: Inhibition of HDAC in human PC3 cells assessed as increase in histone-H3 acetylation at 0.01 to 10 uM by Western blot analysis. It counts as cell-based. A digest of the protocol: as §1
The species named for data set [10] is Sus scrofa. In words: Inhibition of purified porcine tubulin polymerization measured every 1 min for 30 mins.

Calls of active or inactive are those of the source. No cut-off for these calls is given here.

Chain of Histone deacetylase 1 (Q13547 whole entry): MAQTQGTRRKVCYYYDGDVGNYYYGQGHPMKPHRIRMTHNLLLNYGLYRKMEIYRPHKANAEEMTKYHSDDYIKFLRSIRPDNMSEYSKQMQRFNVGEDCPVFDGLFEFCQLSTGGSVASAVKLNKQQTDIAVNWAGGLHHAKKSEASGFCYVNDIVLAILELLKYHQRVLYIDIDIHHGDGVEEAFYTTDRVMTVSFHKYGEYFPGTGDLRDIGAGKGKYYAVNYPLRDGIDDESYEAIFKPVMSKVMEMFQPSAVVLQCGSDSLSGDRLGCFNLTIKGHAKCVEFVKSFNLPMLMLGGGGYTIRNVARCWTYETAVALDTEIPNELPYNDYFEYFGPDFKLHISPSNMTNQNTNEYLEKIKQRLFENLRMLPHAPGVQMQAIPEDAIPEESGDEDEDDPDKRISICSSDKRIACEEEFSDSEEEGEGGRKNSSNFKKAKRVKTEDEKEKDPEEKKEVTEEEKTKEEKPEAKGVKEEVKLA
Chain of Histone deacetylase 2 (Q92769 whole entry): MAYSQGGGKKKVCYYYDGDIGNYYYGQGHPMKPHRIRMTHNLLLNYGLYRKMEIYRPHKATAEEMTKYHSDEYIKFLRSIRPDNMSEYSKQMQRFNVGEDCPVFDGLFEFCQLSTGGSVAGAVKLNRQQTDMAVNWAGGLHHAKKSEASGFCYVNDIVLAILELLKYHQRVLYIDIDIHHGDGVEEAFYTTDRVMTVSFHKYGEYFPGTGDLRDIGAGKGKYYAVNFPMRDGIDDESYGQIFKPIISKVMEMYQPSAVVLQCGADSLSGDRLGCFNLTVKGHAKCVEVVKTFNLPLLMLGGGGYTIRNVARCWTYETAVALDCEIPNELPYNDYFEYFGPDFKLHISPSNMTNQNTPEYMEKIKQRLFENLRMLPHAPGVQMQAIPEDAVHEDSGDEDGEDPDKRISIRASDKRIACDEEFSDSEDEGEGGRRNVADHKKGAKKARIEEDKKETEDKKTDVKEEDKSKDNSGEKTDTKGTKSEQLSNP

For `COc1ccc2c(C(=O)c3cc(OC)c(OC)c(OC)c3)cn(S(=O)(=O)c3ccc(/C=C/C(=O)NO)cc3)c2c1`, the half-inhibitory concentration (IC50) in data set [1] is over 10000 nM; in data set [3], over 10000 nM; in the data set with HCT-116, 70.3 nM; with A549, 120 nM; with PC-3, 66.7 nM; on Histone deacetylase 1, over 10000 nM. For the same molecule, on Histone deacetylase 2, the IC50 was over 10000 nM. In the data set listed under Sus scrofa [2], the inhibition entry is “Active”.

For `CN1CCc2c(c3ccccc3n2Cc2ccc(C(=O)NO)cc2)C1`, in the data set listed under Homo sapiens [4], the Ratio IC50 was found to be 14.

For `CC(C)C[C@H](NC(=O)[C@H](Cc1ccccc1)NC(=O)c1cnccn1)B(O)O` [BORTEZOMIB], the Activity result in the data set with Mus musculus is “Toxic”.

As to `COc1cc(C(=O)c2cn(Cc3ccc(/C=C/C(=O)NO)cc3)c3ccccc23)cc(OC)c1OC`, the IC50 was 178 nM in data set [1]; 138 nM in data set [3]; 5500 nM in the data set with HCT-116; 1900 nM in the data set on A549; 2600 nM with PC-3; 141 nM at Histone deacetylase 1. The IC50 at Histone deacetylase 2 was found to be 386 nM. In addition, the inhibition result in the data set filed under Homo sapiens [5] and in the data set filed under Sus scrofa [7] was “inactive” each time. In the data set filed under Homo sapiens [6], the alpha-tubulin acetylation increase result is “Dose-dependent effect”. Besides, the inhibition entry in the data set listed under Homo sapiens [8] was “Dose-dependent effect”.

Take `COc1ccc(C(=O)c2cn(Cc3ccc(C(=O)NO)cc3)c3cc(OC)ccc23)cc1`: the IC50 is 145 nM in data set [1]; 108 nM in [3]; 1900 nM in the data set with HCT-116; 940 nM in the data set on A549; 1840 nM in the data set with PC-3; 158 nM at Histone deacetylase 1. For the same molecule, at Histone deacetylase 2, the IC50 was 209 nM. In addition, the inhibition entry in the data set listed under Homo sapiens [5] and in the data set filed under Sus scrofa [7] was “inactive” in each case. Moreover, the alpha-tubulin acetylation increase entry in the data set filed under Homo sapiens [6] is “Dose-dependent effect”. Further, the inhibition result in the data set listed under Homo sapiens [8] is “Dose-dependent effect”.

With `COc1cc(C(=O)c2cn(S(=O)(=O)c3cccc(/C=C/C(=O)NO)c3)c3ccccc23)cc(OC)c1OC`, the IC50 amounted to 172 nM in [1]; 792 nM in data set [3]; 6680 nM with HCT-116; 4590 nM in the data set with A549; 5770 nM with PC-3; 139 nM on Histone deacetylase 1. In addition, on Histone deacetylase 2, the half-inhibitory concentration (IC50) came to 2320 nM. The inhibition result in the data set filed under Homo sapiens [9], in the data set listed under Homo sapiens [5] and in the data set filed under Sus scrofa [7] was “inactive” in each case.

Consider `COc1ccc2c(C(=O)c3cc(OC)c(OC)c(OC)c3)cn(Cc3ccc(C(=O)Nc4ccccc4N)cc3)c2c1`, for which the IC50 in data set [1] is over 10000 nM; in the data set on HCT-116 it was 231 nM; in the data set with A549, 208 nM; with PC-3, 157 nM. For the same molecule, in the data set filed under Sus scrofa [10], the inhibition entry is “Dose-dependent effect”.

In the case of `COc1ccc2c(C(=O)c3cc(OC)c(OC)c(OC)c3)cn(Cc3ccc(/C=C/C(=O)NO)cc3)c2c1`, the IC50 in data set [1] is 147 nM; in data set [3], 70.5 nM; with HCT-116, 1670 nM; with A549, 678 nM; in the data set with PC-3 it was 666 nM; at Histone deacetylase 1, 130 nM. Further, at Histone deacetylase 2, the half-inhibitory concentration (IC50) turned out to be 288 nM. The inhibition result in the data set filed under Sus scrofa [10] and in the data set filed under Homo sapiens [8] was “Dose-dependent effect” in each case. The alpha-tubulin acetylation increase result in the data set listed under Homo sapiens [6] was “Dose-dependent effect”.
